# System: MS2 coat protein
# Assay: apparent Kd, MS2 coat protein; higher = weaker binding; RNA-MaP array
# In short: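 The designed RNAs, transcribed from sequenced DNA templates on an Illumina sequencing chip, were incubated with fluorescently labeled MS2 coat protein at room temperature. Protein ranged from 1.5 nM to 3 μM, with 0.8–1.5 h incubation at the lowest and 10–20 min at the highest concentrations, in Tris-HCl pH 7.5 buffer with KCl, MgCl2, BSA, DTT, tRNA and Tween20, with or without input ligand. The median of per-cluster binding-curve fits gives the apparent Kd, and designs measured on fewer than 10 clusters were excluded.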
# [1] = designed as: OFF switch for theophylline, no ligand
# [2] = ligand present: theophylline, designed as: OFF switch for theophylline
# [3] = designed as: OFF switch for flavin mononucleotide, no ligand
# [4] = ligand present: flavin mononucleotide, designed as: OFF switch for flavin mononucleotide
# [5] = designed as: ON switch for flavin mononucleotide, no ligand
# [6] = ligand present: flavin mononucleotide, designed as: ON switch for flavin mononucleotide
Sequence,apparent Kd [3],apparent Kd [4],also measured
CGCGGACCACCUGAUACCAGCGCAGUCAUGCAUGAACCCAACAUGAGGAUCACCCAUGUACGCCCUUGGCAGCAGGGAAAAGUCG,–,–,apparent Kd [1]: 161 nM; apparent Kd [2]: 267 nM
CCUCGUGGACAGGAUAUACACUCGUAUGAUCAUGUAGAAGGGUCCACAUGAGGAUCACCCAUGUUGACAGCCGU,60.5 nM,81.4 nM,–
GCACGGGCGAUCGGCACUUUUACUAAUAUACGAGGACCGGUACGGCCGCCACUCGAGCUAAGACAUGAGGAUCACCCAUGUAACG,–,–,"apparent Kd (designed as: OFF switch for tryptophan, no ligand): 26.2 nM; apparent Kd (ligand present: tryptophan, designed as: OFF switch for tryptophan): 49.3 nM"
CGGCGACAUGAGGAUCACCCAUGUUAGGAUAUUCAGUUAACUGUGUUUGAUCGUUUGAGAAGAAGGAACGUGAG,10.7 nM,10.2 nM,–
AGCACGAGCGCAGGAUAUGCAUAACCCGUAGCUGCAGAAGGGCGACAUGAGGAUCACCCAUGUAUAUCCAGAACUACAAUCUGA,–,–,apparent Kd [5]: 35.8 nM; apparent Kd [6]: 33 nM
AGUAGACGAGGAUAUACGGGCAUAUUUGAUAAGAAGAACAGACAUGAGGAUCACCCAUGUAGAAGGCGAGGCUA,11.1 nM,10.6 nM,–
GUGAGACAUGAGGAUCACCCAUGUUAGGAUAUAAAAGGCAAACGUAAUGGCGAGGUUAAUAGAAGGAACAGAAA,15.6 nM,11.9 nM,–
UCGCAUUCAGGAUAUACUUAAAGGUGAACUGAUCAUAGCAAACAUGAGGAUCACCCAUGUAGAAGGGAAAUAUC,99.2 nM,72.7 nM,–
CUACAUGGGCUCGAUACCAGUCAGCUCUCGCGUCUCUCAGACAUGAGGAUCACCCAUGUUGACCCUUGGCAGCGACGAUGUAGGC,–,–,apparent Kd [1]: 79.8 nM; apparent Kd [2]: 500 nM
AAAAUUGAAGGAUAUACAUGAGGAUCACCCAUGUGCAACAUAUUUGAAUGGCCUCACGGUAGAAGGUCAAAACG,6.83 nM,7.52 nM,–
AUAUUGUUUAUAGGAUAUUACACUAAGGUGACAUGAGGAUCACCCAUGUCCUCAACCACACGACUUAAGAAGGAUAAACGUUGG,46.5 nM,54.9 nM,–
GUCACACAGUAGGAUACCAGCGUGGCUUAUCCCUGAUCGUACAUGAGGAUCACCCAUGUCCGCCCUUGGCAGCCUCCUGCUCGGA,–,–,apparent Kd [1]: 12.7 nM; apparent Kd [2]: 34.5 nM
ACAAACUCAGGAUAUAACGGUGGACACAUGAGGAUCACCCAUGUAAUCCGUGUGACUUAUUUAGAAGGGAGGCGAU,8.35 nM,8.34 nM,–
UUACAACUAAUGGAUACCAGCCGCGUGCUAGUGGUAGCAUACAUGAGGAUCACCCAUGUCGGCCCUUGGCAGCCACGCCCAUGCU,–,–,apparent Kd [1]: 14.5 nM; apparent Kd [2]: 21.5 nM
GGAAUGUCAGGAUAUCUAAUUACCCAGAAAGAUAUGGAACCAGAGAAGGGACAUGAGGAUCACCCAUGUAUAAC,10.2 nM,12.4 nM,–
UAACCAUGCAAAGGAUAUCCAAUACUAUGAGACGGAGAAGGUAGAAACAUGGAGAAUUCCUACAUGAGGAUCACCCAUGUUAGA,387 nM,245 nM,–
GACAUGAGGAUCACCCAUGUUAAAGAUCCCAGCAUGCAACUCAGAAGGCUAAACUGUGGAUAGAAAGAGGAUAUGAGUUUAUAC,9.62 nM,9.57 nM,–
AAAAGGUCCGCUACAUGAGGAUCACCCAUGUAAAGGGUAAAUCAGGAUAUGGACGGGAGUCUUAACCAGAAGGGAUUACAGGUC,–,–,apparent Kd [5]: 31.6 nM; apparent Kd [6]: 25.1 nM
ACGAAUGUAGGAUAUACCAGUAGGAGAUGGGUAUCAGCACCACAUGAGGAUCACCCAUGUAGAAGGACACGUGA,38.4 nM,40.3 nM,–
GAUAGAUAUGUAAGGAUAUGUGACGCGCUUGAGAAACAGAAGGAACAUGAGGAUCACCCAUGUAGAUGUUGUGA,11.2 nM,9.94 nM,–
UGAUACAUGAGGAUCACCCAUGUUGAUCCCGAGAAGUCCGUAAGAAGGACAGACACGAUGGAUCUGUAGGAUAUUACGACGGAC,182 nM,122 nM,–

# From the EternaBench riboswitch data
